Measurements taken from ChEMBL document CHEMBL1158443, “Discovery of novel lipophilic inhibitors of OXA-10 enzyme (class D beta-lactamase) by screening amino analogs and homologs of citrate and isocitrate” (Bioorg Med Chem Lett, 2009).

Assays:
[1] = biological target: T1, Imipenem-hydrolyzing beta-lactamase (Enterobacter cloacae) (UniProt P52663); assay: Inhibition of Enterobacter cloacae NMCA beta-lactamase assessed as residual activity at 100 uM at pH 7 using phosphate buffer by spectrophotometry; values are per cent of control
T1 sequence (whole entry): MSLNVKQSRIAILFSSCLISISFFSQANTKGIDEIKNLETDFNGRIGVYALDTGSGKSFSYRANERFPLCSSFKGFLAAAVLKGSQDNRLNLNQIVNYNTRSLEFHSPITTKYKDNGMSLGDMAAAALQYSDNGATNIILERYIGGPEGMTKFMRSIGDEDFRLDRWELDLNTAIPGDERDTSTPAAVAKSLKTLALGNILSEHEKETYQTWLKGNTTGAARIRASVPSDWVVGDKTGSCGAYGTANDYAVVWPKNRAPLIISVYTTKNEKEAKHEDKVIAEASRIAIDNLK

[2] = Inhibition of TEM1 beta-lactamase assessed as residual activity at 100 uM at pH 7 using phosphate buffer by spectrophotometry; values are per cent of control
[3] = biological target: Beta-lactamase OXA-10 (Pseudomonas aeruginosa) (UniProt P14489); assay: Inhibition of Pseudomonas aeruginosa OXA10 beta-lactamase assessed as residual activity at 100 uM at pH 7 using phosphate buffer by spectrophotometry; values are per cent of control
[4] = biological target: Beta-lactamase (Bacillus licheniformis) (UniProt P00808); assay: Inhibition of Bacillus licheniformis BS3 beta-lactamase assessed as residual activity at 100 uM at pH 7 using phosphate buffer by spectrophotometry; values are per cent of control
Sequence of Beta-lactamase (Bacillus licheniformis) (P00808 whole entry): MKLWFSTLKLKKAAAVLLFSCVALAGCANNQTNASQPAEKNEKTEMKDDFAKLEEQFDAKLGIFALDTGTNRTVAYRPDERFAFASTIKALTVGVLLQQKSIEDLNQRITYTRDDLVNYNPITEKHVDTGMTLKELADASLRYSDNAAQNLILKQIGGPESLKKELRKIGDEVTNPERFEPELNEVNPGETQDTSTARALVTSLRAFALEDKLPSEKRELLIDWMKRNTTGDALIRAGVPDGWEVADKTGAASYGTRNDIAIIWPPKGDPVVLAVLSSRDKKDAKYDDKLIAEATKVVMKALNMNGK

[5] = biological target: Beta-lactamase (Enterobacter cloacae) (UniProt P05364); assay: Inhibition of Enterobacter cloacae P99 beta-lactamase assessed as residual activity at 100 uM at pH 7 using phosphate buffer by spectrophotometry; values are per cent of control
Sequence of Beta-lactamase (Enterobacter cloacae) (P05364 21-381 limits assumed): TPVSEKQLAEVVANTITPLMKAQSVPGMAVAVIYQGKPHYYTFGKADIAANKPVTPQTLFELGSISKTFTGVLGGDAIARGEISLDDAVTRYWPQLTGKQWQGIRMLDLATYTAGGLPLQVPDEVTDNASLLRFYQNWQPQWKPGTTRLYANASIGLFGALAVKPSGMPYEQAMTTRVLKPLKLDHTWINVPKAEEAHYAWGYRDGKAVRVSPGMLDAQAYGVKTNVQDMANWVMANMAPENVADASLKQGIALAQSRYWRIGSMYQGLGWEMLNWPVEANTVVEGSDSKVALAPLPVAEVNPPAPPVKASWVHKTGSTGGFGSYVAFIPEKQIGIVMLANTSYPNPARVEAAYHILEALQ

Bacillus cereus [6] = assay: Inhibition of Bacillus cereus BC2 beta-lactamase assessed as residual activity at 100 uM at pH 5 using acetate buffer by spectrophotometry; values are per cent of control
Bacillus cereus [7] = assay: Inhibition of Bacillus cereus BC2 beta-lactamase assessed as residual activity at 100 uM at pH 7 using HEPES buffer by spectrophotometry; values are per cent of control
[8] = biological target: Beta-lactamase (Bacillus licheniformis) (UniProt P00808); assay: Inhibition of Bacillus licheniformis BS3 beta-lactamase assessed as residual activity at 100 uM at pH 5 using acetate buffer by spectrophotometry; values are per cent of control
[9] = biological target: Beta-lactamase (Enterobacter cloacae) (UniProt P05364); assay: Inhibition of Enterobacter cloacae P99 beta-lactamase assessed as residual activity at 100 uM at pH 5 using acetate buffer by spectrophotometry; values are per cent of control
[10] = biological target: Beta-lactamase OXA-10 (Pseudomonas aeruginosa) (UniProt P14489); assay: Inhibition of Pseudomonas aeruginosa OXA10 beta-lactamase assessed as residual activity at 100 uM at pH 5 using acetate buffer by spectrophotometry; values are per cent of control
[11] = biological target: T1, Imipenem-hydrolyzing beta-lactamase (Enterobacter cloacae); assay: Inhibition of Enterobacter cloacae NMCA beta-lactamase assessed as residual activity at 100 uM at pH 5 using acetate buffer by spectrophotometry; values are per cent of control
[12] = biological target: Beta-lactamase VIM-4 (Pseudomonas aeruginosa) (UniProt Q8KRJ3); assay: Inhibition of Pseudomonas aeruginosa VIM4 beta-lactamase assessed as residual activity at 100 uM at pH 7 using HEPES buffer by spectrophotometry; values are per cent of control
[13] = Inhibition of TEM1 beta-lactamase assessed as residual activity at 100 uM at pH 5 using acetate buffer by spectrophotometry; values are per cent of control
Beta-lactamase = Beta-lactamase (Bacillus licheniformis, UniProt P00808); assay: Inhibition of Bacillus licheniformis BS3 beta-lactamase at pH 5
Sequence of Beta-lactamase (P00808 whole entry): as the sequence (P00808 whole entry) above

Beta-lactamase OXA-10 [14] = biological target: T2, Beta-lactamase OXA-10 (Pseudomonas aeruginosa, UniProt P14489); assay: Inactivation of Pseudomonas aeruginosa OXA10 beta-lactamase at pH 7
[15] = Competitive inhibition of TEM1 beta-lactamase at pH 5
Summary of the method: (§1)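 Ki came from plotting v0/vi against inhibitor concentration. v0/vi is the ratio of nitrocefin hydrolysis rates without and with inhibitor, monitored spectrophotometrically at 482 nm. Enzyme (1-100 nM) was preincubated with inhibitor for 30 min at 37 °C in the buffer for the stated pH.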

[16] = test system: O=C(Cc1cccs1)N[C@@H]1C(=O)N2C(C(=O)O)=C(/C=C/c3ccc([N+](=O)[O-])cc3[N+](=O)[O-])CS[C@H]12; assay: Activity of Pseudomonas aeruginosa VIM4 beta-lactamase
Beta-lactamase OXA-10 [17] = biological target: T2, Beta-lactamase OXA-10; assay: Competitive inhibition of Pseudomonas aeruginosa OXA10 beta-lactamase at pH 7
Summary of the method: as §1

[18] = Ratio of Kcat to Km for TEM1 beta-lactamase
[19] = biological target: Beta-lactamase VIM-4 (Pseudomonas aeruginosa) (UniProt Q8KRJ3); assay: Ratio of Kcat to Km for Pseudomonas aeruginosa VIM4 beta-lactamase
Bacillus cereus [20] = assay: Ratio of Kcat to Km for Bacillus cereus BC2 beta-lactamase
[21] = biological target: Beta-lactamase OXA-10 (Pseudomonas aeruginosa) (UniProt P14489); assay: Ratio of Kcat to Km for Pseudomonas aeruginosa OXA10 beta-lactamase
[22] = Activity of TEM1 beta-lactamase
Bacillus cereus [23] = assay: Activity of Bacillus cereus BC2 beta-lactamase
[24] = biological target: T1, Imipenem-hydrolyzing beta-lactamase (Enterobacter cloacae); assay: Ratio of Kcat to Km for Enterobacter cloacae NMCA beta-lactamase
[25] = substrate: O=C(Cc1cccs1)N[C@@H]1C(=O)N2C(C(=O)O)=C(/C=C/c3ccc([N+](=O)[O-])cc3[N+](=O)[O-])CS[C@H]12; assay: Activity of Pseudomonas aeruginosa OXA10 beta-lactamase
[26] = substrate: O=C(Cc1cccs1)N[C@@H]1C(=O)N2C(C(=O)O)=C(/C=C/c3ccc([N+](=O)[O-])cc3[N+](=O)[O-])CS[C@H]12; assay: Activity of Enterobacter cloacae NMCA beta-lactamase

COC(=O)C(N)(CC(=O)OCc1ccccc1)CC(=O)OCc1ccccc1
residual activity [1]: 63% | residual activity [2]: 81% | residual activity [3]: 100% | residual activity [4]: 100% | residual activity [5]: 100% | residual activity (Bacillus cereus [6]): 93% | residual activity (Bacillus cereus [7]): 100%

CCOC(=O)CCC1(C(=O)OCC)CCC(=O)N1 (configuration not stated)
residual activity [8]: 96% | residual activity [9]: 100% | residual activity [1]: 100% | residual activity [2]: 94% | residual activity [3]: 97% | residual activity [10]: 98% | residual activity [4]: 85% | residual activity [11]: 100% | residual activity [5]: 100% | residual activity (Bacillus cereus [6]): 100% | residual activity [12]: 96% | residual activity [13]: 80%

COC(=O)C(N)(CC(=O)O)CC(=O)O
residual activity [8]: 97% | residual activity [9]: 93% | residual activity [1]: 94% | residual activity [2]: 99% | residual activity [3]: 96% | residual activity [10]: 83% | residual activity [4]: 96% | residual activity [11]: 96% | residual activity [5]: 100% | residual activity (Bacillus cereus [6]): 90% | residual activity (Bacillus cereus [7]): 100% | residual activity [12]: 100% | residual activity [13]: 92%

O=C(O)CC(O)(CC(=O)O)C(=O)O [CITRIC ACID]
Ki (Beta-lactamase): 490 µM

NC(CC(=O)OCc1ccccc1)(CC(=O)OCc1ccccc1)C(=O)OCc1ccccc1
residual activity [2]: 100% | Ki (Beta-lactamase OXA-10 [14]): 95 µM | residual activity [3]: 10% | residual activity [4]: 100% | residual activity (Bacillus cereus [6]): 90%

NC(CC(=O)O)(CC(=O)O)C(=O)O
residual activity [2]: 95% | residual activity [4]: 88% | residual activity [5]: 81% | residual activity [12]: 100% | Ki [15]: 150 µM

COC(=O)CC(N)(CC(=O)OC)C(=O)OCc1ccccc1
residual activity [3]: 100% | residual activity (Bacillus cereus [6]): 100%

Beta-lactamase VIM-4 (Pseudomonas aeruginosa) (from UniProt Q8KRJ3)
Km [16]: 10 µM | kcat [16]: 40 s⁻¹

O=C(O)CC(C(=O)O)C(O)C(=O)O (configuration not stated) [ISOCITRATE]
Ki (Beta-lactamase): 2200 µM

COC(=O)CC(CC(=O)OC)(NC(=O)Cc1ccccc1)C(=O)OC
residual activity (Bacillus cereus [7]): 100%

COC(=O)C(CC(=O)O)(CC(=O)O)NC(=O)COc1ccccc1
residual activity [1]: 66% | residual activity [2]: 98% | residual activity [3]: 100% | residual activity [4]: 96% | residual activity [5]: 85% | residual activity (Bacillus cereus [6]): 100% | residual activity (Bacillus cereus [7]): 86% | residual activity [12]: 100%

O=C(O)CC(CC(=O)O)(NC(=O)COc1ccccc1)C(=O)O
residual activity [8]: 70% | residual activity [9]: 100% | residual activity [1]: 96% | residual activity [2]: 96% | residual activity [3]: 84% | residual activity [10]: 82% | residual activity [4]: 80% | residual activity [11]: 85% | residual activity [5]: 97% | residual activity (Bacillus cereus [6]): 100% | residual activity [12]: 100% | residual activity [13]: 100%

O=C(COc1ccccc1)NC(CC(=O)OCc1ccccc1)(CC(=O)OCc1ccccc1)C(=O)OCc1ccccc1
Ki (Beta-lactamase OXA-10 [17]): 20 µM | residual activity [3]: 10%

O=C(Cc1cccs1)N[C@@H]1C(=O)N2C(C(=O)O)=C(/C=C/c3ccc([N+](=O)[O-])cc3[N+](=O)[O-])CS[C@H]12
Ratio [18]: 2.5 ×10⁶ /M/s | Ratio [19]: 4 ×10⁶ /M/s | Ratio (Bacillus cereus [20]): 4 ×10⁶ /M/s | Ratio [21]: 2 ×10⁷ /M/s | Km [22]: 20 µM | kcat [22]: 50 s⁻¹ | Km (Bacillus cereus [23]): 10 µM | kcat (Bacillus cereus [23]): 40 s⁻¹ | Ratio [24]: 3.5 ×10⁶ /M/s

CCOC(=O)CC(N)(CC(=O)OCC)C(=O)OCC
residual activity [2]: 71% | residual activity [4]: 82% | residual activity [5]: 87% | residual activity (Bacillus cereus [6]): 93% | residual activity (Bacillus cereus [7]): 92%

NC(C(=O)O)C(CC(=O)O)C(=O)O (configuration not stated)
residual activity [8]: 97% | residual activity [9]: 94% | residual activity [1]: 100% | residual activity [2]: 100% | residual activity [3]: 92% | residual activity [10]: 85% | residual activity [4]: 85% | residual activity [11]: 86% | residual activity [5]: 100% | residual activity (Bacillus cereus [6]): 100% | residual activity [12]: 94% | residual activity [13]: 90%

COC(=O)C(CC(=O)OCc1ccccc1)(CC(=O)OCc1ccccc1)NC(=O)COc1ccccc1
residual activity [3]: 10%

COC(=O)CC(N)(CC(=O)OC)C(=O)O
residual activity [8]: 100% | residual activity [9]: 73% | residual activity [1]: 95% | residual activity [2]: 99% | residual activity [3]: 100% | residual activity [10]: 79% | residual activity [4]: 95% | residual activity [11]: 99% | residual activity [5]: 100% | residual activity (Bacillus cereus [6]): 100% | residual activity (Bacillus cereus [7]): 100% | residual activity [12]: 100% | residual activity [13]: 87%

CCOC(=O)C1CC(=O)NC1C(=O)OCC (configuration not stated)
residual activity [8]: 100% | residual activity [9]: 100% | residual activity [1]: 100% | residual activity [2]: 100% | residual activity [3]: 91% | residual activity [10]: 87% | residual activity [4]: 100% | residual activity [11]: 93% | residual activity [5]: 100% | residual activity (Bacillus cereus [6]): 100% | residual activity [12]: 94% | residual activity [13]: 86%

B1: Beta-lactamase OXA-10 (Pseudomonas aeruginosa), P14489 (protein)
chain: MKTFAAYVIIACLSSTALAGSITENTSWNKEFSAEAVNGVFVLCKSSSKSCATNDLARASKEYLPASTFKIPNAIIGLETGVIKNEHQVFKWDGKPRAMKQWERDLTLRGAIQVSAVPVFQQIAREVGEVRMQKYLKKFSYGNQNISGGIDKFWLEGQLRISAVNQVEFLESLYLNKLSASKENQLIVKEALVTEAAPEYLVHSKTGFSGVGTESNPGVAWWVGWVEKETEVYFFAFNMDIDNESKLPLRKSIPTKIMESEGIIGG
Km [25]: 20 µM | kcat [25]: 400 s⁻¹

B2: Imipenem-hydrolyzing beta-lactamase (Enterobacter cloacae), P52663 (protein)
chain: T1 sequence (whole entry)
Km [26]: 40 µM | kcat [26]: 130 s⁻¹
